Screens deposited in PubChem by The Scripps Research Institute Molecular Screening Center.
In the library only some 4.6% were active in any assay of this set; here they are far more common.
GPR7 antag = GPR7 receptor antagonists, primary screen, cell-based, fluorescence, single concentration; 290,000 compounds, 1.1% hits; inhibition, % at 4.4 µM; AID 1861, 2009; GPR7-expressing cells, fluorescence antagonist assay; Neuropeptides B/W receptor type 1 (Homo sapiens), P48145; in the data active means inhibition above about 16%, passing the limit was not always enough;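 further: cells stimulated with the agonist NPW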
OX1R antag-1 = OX1R (HCRTR1) antagonists, primary screen, fluorescence, CHO/OX1R cells, Fluo-8 calcium, orexin A; Orexin/Hypocretin receptor type 1 (Homo sapiens), O43613; Fluo-8 calcium fluorescence; inhibition, % at 5 µM; 330,000 compounds, 0.43% hits;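 active means inhibition above its plate's threshold, mean inhibition of all tested compounds on the plate plus 3 SD, cut at about 37% in these data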
Target sequence (O43613 whole entry, looked up): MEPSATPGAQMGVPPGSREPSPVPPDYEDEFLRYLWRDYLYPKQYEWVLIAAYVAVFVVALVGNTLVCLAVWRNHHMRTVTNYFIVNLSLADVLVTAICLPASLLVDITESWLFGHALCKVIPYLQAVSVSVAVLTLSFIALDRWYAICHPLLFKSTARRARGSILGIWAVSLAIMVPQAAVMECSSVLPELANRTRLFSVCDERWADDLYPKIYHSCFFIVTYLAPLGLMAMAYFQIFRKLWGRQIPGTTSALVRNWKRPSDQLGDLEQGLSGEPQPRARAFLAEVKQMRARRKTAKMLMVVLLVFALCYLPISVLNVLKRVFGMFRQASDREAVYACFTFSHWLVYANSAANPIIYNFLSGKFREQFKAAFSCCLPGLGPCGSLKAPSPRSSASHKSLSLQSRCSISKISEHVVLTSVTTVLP
TAAR1 antagonist = human TAAR1 antagonists, primary screen, Fluo-8 calcium fluorescence, CHO RD-HGA16 cells. antagonist. inhibition, % at 3 µM. 360,000 compounds, 1.5% hits;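 active means inhibition above a per-plate cutoff, the mean inhibition of test compounds on that plate plus 3 SD, cut at about 49% in these data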
Target sequence (Q96RJ0 whole entry, looked up): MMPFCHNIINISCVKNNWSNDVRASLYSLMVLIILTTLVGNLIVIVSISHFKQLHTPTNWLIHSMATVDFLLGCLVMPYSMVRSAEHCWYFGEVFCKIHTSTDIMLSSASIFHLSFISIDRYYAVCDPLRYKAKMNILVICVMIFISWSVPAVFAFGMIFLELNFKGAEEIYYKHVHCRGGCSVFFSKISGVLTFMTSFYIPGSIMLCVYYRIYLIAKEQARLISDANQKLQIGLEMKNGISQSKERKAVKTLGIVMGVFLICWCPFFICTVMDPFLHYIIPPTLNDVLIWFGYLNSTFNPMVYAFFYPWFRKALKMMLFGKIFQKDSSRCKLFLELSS
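System: CHO RD-HGA16 cells bearing hTAAR1. Reagent: EC80 β-phenethylamine stimulus. Schedule: seeding 17-24 h prior, 75-min 37 °C, 30-min RT dye loading. Signal: Fluo-8 intracellular calcium dye fluorescence, real-time kinetic reads. Read-out: % inhibition from peak post-agonist over basal fluorescence ratio. Benchmarks: vehicle wells and EC80 agonist wells. Replicates: n of 1.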
TAAR1 agonist = human TAAR1 agonists, primary screen, Fluo-8 calcium fluorescence, CHO RD-HGA16 cells. AID 624467, 2012. Trace amine-associated receptor 1 (Homo sapiens), Q96RJ0. activation, % at 3 µM. 360,000 compounds, 0.99% hits. vehicle wells 0%, saturating PEA agonist 100%;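 active means activation above the mean activation of all test compounds in the run plus 3 SD, cut at about 38% in these data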
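test system = CHO RD-HGA16 cells carrying human TAAR1 plus Gα16 | schedule = 17-24 h seeding, 75 min 37 °C dye, 30 min RT | compound dosing = 3 µM single concentration | control set = DMSO and PEA EC100 | replicates = n 1 | signal = Fluo-8 fluorescence, 5 s baseline then 140 s kinetic read | measure = percent activation vs PEA EC100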
CHO parental Ca = ATP-evoked calcium signal inhibitors, parental CHO, primary screen, counter-screen for OX1R antagonist project, cell-based, fluorescence, Fluo-8 calcium dye | parental CHO-K1, ATP-induced calcium, Fluo-8 fluorescence | inhibition, % at 5.6 µM | 330,000 compounds, 0.63% hits | AID 463079, 2010;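 active means inhibition above that plate's mean sample inhibition plus 3 SD, cut at about 26% in these data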
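test system = CHO parental line | reagent = ATP stimulus | measured by = intracellular calcium via Fluo-8 no-wash fluorescent dye | control set = ATP and no-ATP DMSO wells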
OX1R antag-2 = antagonists of human orexin 1 receptor (OX1R) | inhibition, % at 6.6 µM | Orexin/Hypocretin receptor type 1 (Homo sapiens), O43613 | OX1R-expressing cells, FRET antagonist read-out | 330,000 compounds, 1.8% hits | AID 485270, 2010; in the data active means inhibition mostly above about 38%, no sharp cut-off; inactive means mostly below about 40%
nonsel antag count = nonselective antagonists in TAAR1 counter-screen cells, counter-screen for hTAAR1 antagonist project, cell-based, fluorescence, calcium. 2,400 compounds, 77% hits. inhibition, % at 3 µM. counterscreen cell line, antagonist mode. shares compounds with TAAR1 antagonist; in the data active means inhibition above about 22%;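 further: CHO-Ga16 host cells stimulated with ATP at an EC80 level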
TAAR1 antag conf = human TAAR1 antagonists, retest of hits, confirmation, cell-based, fluorescence | TAAR1-expressing cells, fluorescence antagonist read-out | shares compounds with TAAR1 antagonist | AID 651785, 2012 | inhibition, % at 3 µM | 2,400 compounds, 40% hits; in the data active means inhibition above about 49%;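 further: CHO-Ga16 host cells challenged with agonist PEA near its EC80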
Ga16 ag counter = calcium activation in Ga16-expressing cells, counter-screen for TAAR1 antagonist project, cell-based, fluorescence. shares compounds with TAAR1 antagonist. agonist counterscreen. activation, % at 3 µM. 2,400 compounds, 18% hits. AID 651953, 2012; in the data active means activation above about 12%
TAAR1 ag count = TAAR1 activation by candidate antagonists – cell-based, fluorescence, counter-screen for TAAR1 antagonist project; shares compounds with TAAR1 antagonist; hTAAR1 cell line, agonist mode; activation, % at 3 µM; 2,400 compounds, 2% hits; AID 651955, 2012; in the data active means activation above about 37%;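 further: CHO cells stably expressing TAAR1 with calcium dye readout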
Of the large screens only hits and unclear results are named; the others gave an inactive call (follow-up assays come after a bar, where shown).

O=C(Nc1nc(-c2ccccc2)c(-c2ccccc2)s1)c1ccc(S(=O)(=O)N2CCCC2)cc1	TAAR1 antagonist 107 | nonsel antag count inactive | TAAR1 antag conf inactive | Ga16 ag counter inactive | TAAR1 ag count inactive
O=C1c2ccccc2S(=O)(=O)N1Cc1nnc(-c2ccccc2Br)o1	none (no result: OX1R antag-1, CHO parental Ca, OX1R antag-2)
CCOC(=O)Cc1csc(NC(=O)c2cc(-c3ccncc3)nc3ccccc23)n1	TAAR1 antagonist 64 (no result: GPR7 antag) | nonsel antag count 33 | TAAR1 antag conf 50 | Ga16 ag counter inactive | TAAR1 ag count inactive
O=C(Cc1cccs1)Nc1cccc(-c2nc3cc4ccccc4cc3[nH]2)c1	TAAR1 antagonist 74 | nonsel antag count 34 | TAAR1 antag conf inactive | Ga16 ag counter inactive | TAAR1 ag count inactive
CC(=O)c1c(O)cc(O)cc1CC(=O)O	none
CC(C)(C)OC(=O)NCc1ccc(CNC(=O)c2[nH]cnc2C(=O)NCC(=O)OCc2ccccc2)cc1	TAAR1 antagonist 91.8 | nonsel antag count 48.9 | TAAR1 antag conf 66.5 | Ga16 ag counter 12.5 | TAAR1 ag count inactive
O=C(Nc1ccccc1)C1Cc2ccccc2CN1C(=O)c1ccco1 (stereo not given)	none
Cc1ccc(NC(=O)c2ccc(N3C(=O)C4CC=C(Cl)CC4C3=O)cc2)cc1 (stereo not given)	TAAR1 antagonist 62.5 | nonsel antag count 23.8 | TAAR1 antag conf inactive | Ga16 ag counter 13.4 | TAAR1 ag count inactive
CCN(CC(=O)Nc1c(F)cccc1F)C(=O)CSc1ccc(F)cc1	none (no result: GPR7 antag)
Cc1ccc2nc(NC(=O)c3ccc(Cl)s3)sc2c1	none
CCCS(=O)(=O)NC(=O)C1(C)CCN(C(=O)c2c(F)cccc2F)C1 (stereo not given)	none (no result: GPR7 antag, OX1R antag-1, CHO parental Ca, OX1R antag-2)
COc1ccc(NC(=O)CN(C)CC(=O)N2CC(=O)Nc3ccccc32)cc1	none (no result: GPR7 antag)
COc1ccccc1N1CCN(C(=O)c2ccc(Br)o2)CC1	TAAR1 antagonist 101.4 (no result: GPR7 antag) | nonsel antag count inactive | TAAR1 antag conf inactive | Ga16 ag counter inactive | TAAR1 ag count inactive
CS(=O)(=O)c1ccccc1C(=O)Nc1ccc(-c2nc3ccccc3[nH]2)cc1	none
CC(/C=C(\NC(=O)c1ccccc1)C(=O)N=Nc1c(O)[nH]c2ccc(C)cc12)=C\c1ccccc1	TAAR1 antagonist 64.8 | nonsel antag count inactive | TAAR1 antag conf inactive | Ga16 ag counter inactive | TAAR1 ag count inactive
Cc1ccsc1/C=N/NC(=O)c1ccncc1	none
C=CCNC(=O)c1ccccc1NC(=O)c1ccc(Cl)c(S(=O)(=O)Nc2ccccc2)c1	TAAR1 antagonist 55 | nonsel antag count 28 | TAAR1 antag conf inactive | Ga16 ag counter inactive | TAAR1 ag count inactive
CCN1CCN(CCOc2ccc(Cl)cc2)CC1	none
CC(C)Oc1ccccc1/C=N/NC(=O)C1CC1	TAAR1 antagonist 104 (no result: GPR7 antag) | nonsel antag count inactive | TAAR1 antag conf inactive | Ga16 ag counter inactive | TAAR1 ag count inactive
Cc1cc(Nc2cccc(Cl)c2)nc(N2CCOCC2)n1	none
Cc1ccc(C(=O)Nc2cccc(N3C(=O)C4CCC(C)CC4C3=O)c2)cc1 (stereo not given)	TAAR1 antagonist 71.3 | nonsel antag count 31.0 | TAAR1 antag conf 50.3 | Ga16 ag counter inactive | TAAR1 ag count inactive
CCc1ccc(NC(=O)CN2C(=O)C(=O)N(Cc3ccccc3)C2=O)cc1	none
Cc1c(Cl)cccc1NC(=O)NCc1ccncc1	none
CCCn1c(=N)n(CC(O)COc2ccc(C)cc2)c2ccccc21 (stereo not given)	none
CNc1nc(NCCCN2CCCC2=O)c2sccc2n1	none (no result: GPR7 antag, OX1R antag-1, CHO parental Ca, OX1R antag-2)
COc1ccc(S(=O)(=O)NC(=O)C2(C)CCN2C(=O)C2(c3ccccc3)CCCC2)cc1 (stereo not given)	none (no result: GPR7 antag, OX1R antag-1, CHO parental Ca, OX1R antag-2)
O=C(N/N=C/C=C/c1ccccc1[N+](=O)[O-])c1cc(-c2ccccc2)n[nH]1	TAAR1 antagonist 60 | nonsel antag count 24 | TAAR1 antag conf inactive | Ga16 ag counter inactive | TAAR1 ag count inactive
COc1ccc(-c2noc(CCC(=O)N3CCN(c4ccccc4C(F)(F)F)CC3)n2)cc1	TAAR1 antagonist 65 (no result: GPR7 antag) | nonsel antag count 28 | TAAR1 antag conf inactive | Ga16 ag counter inactive | TAAR1 ag count inactive
O=C(Nc1ccc(Cc2ccncc2)cc1)c1ccc(N2CCOCC2)c([N+](=O)[O-])c1	TAAR1 antagonist 95 | nonsel antag count 33 | TAAR1 antag conf 52 | Ga16 ag counter 14 | TAAR1 ag count inactive
Cc1cn([C@H](C(=O)NCCCCCCCCCCC(=O)N2CCN(C(=O)OC(C)(C)C)CC2)[C@@H](C)O)nn1	TAAR1 antagonist 63 (no result: GPR7 antag) | nonsel antag count 24 | TAAR1 antag conf inactive | Ga16 ag counter inactive | TAAR1 ag count inactive
Cc1cc(-c2cc(NC(=O)Cc3c[nH]c4ccccc34)ccc2Nc2cccnc2)ccc1F	TAAR1 antagonist 62.9 (no result: GPR7 antag, OX1R antag-1, CHO parental Ca, OX1R antag-2) | nonsel antag count 26.8 | TAAR1 antag conf inactive | Ga16 ag counter inactive | TAAR1 ag count inactive
CN(c1ccccc1)S(=O)(=O)c1ccc(C(=O)NCc2ccc(F)cc2)cc1	TAAR1 antagonist 64 (no result: GPR7 antag) | nonsel antag count 42 | TAAR1 antag conf 58 | Ga16 ag counter 12 | TAAR1 ag count inactive
COc1ccc(Cl)cc1N(CC(=O)NC1CC1)S(=O)(=O)c1ccc(C)c([N+](=O)[O-])c1	none
